This passage reports IC50 results from ChEMBL document CHEMBL1132178, “5-Amino-1-(chloromethyl)-1,2-dihydro-3H-benz[e]indoles: relationships between structure and cytotoxicity for analogues bearing different DNA minor groove binding subunits” (J Med Chem, 1999).

pIC50: −log10 of the molar value.

As usually defined, the pIC50 is the negative decadic logarithm of the IC50, by convention in mol/L.

One experiment has as its system CHO-AA8. As to the kind of experiment: Tested for growth inhibition against AA8 tumor cell line(chinese hamster ovary). The format is functional, cell-based, Cricetulus griseus. The essentials: (§1)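 Log-phase cultures seeded in 96-well plates (200 AA8, 300 UV4 or 50 EMT6 cells/well), drug added after 24 h. Aerobic 4 h exposure at 37 °C under 5% CO2, then washed and regrown 4 days. Cell density read by sulforhodamine B staining. IC50 is the concentration giving 50% growth inhibition versus same-plate controls; mean of 2–5 determinations ± SEM.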

A further experiment relates to EMT6. The experiment can be described thus: Tested for growth inhibition against EMT6 tumor cell line(murine mammary carcinoma). The format is functional, cell-based, Mus musculus. The essentials:
as §1

In a further experiment the test system is SK-OV-3. The experiment can be described thus: Tested for growth inhibition against SKOV3 tumor cell line(human ovarian). The class given is functional, cell-based. The method, boiled down: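 Log-phase cultures of 600 SKOV3 cells/well in 96-well plates, drug added after 24 h. Aerobic 4 h exposure at 37 °C under 5% CO2, then washed and regrown 5 days. Growth read by sulforhodamine B staining. IC50 is the concentration giving 50% inhibition relative to same-plate controls; average of 2–5 determinations ± SEM.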

In a further experiment the test system is UV4. The experiment can be described thus: The compound was tested for growth inhibition against UV4 tumor cell line(chinese hamster ovary). The class given is functional, cell-based, Cricetulus griseus. The essentials: as §1

For the molecule `COc1ccc2[nH]c(/C=C/C(=O)N3CC(CCl)c4c3cc(N)c3ccccc43)cc2c1` (stereo unspecified), the negative logarithm of the IC50 (pIC50) in the experiment with CHO-AA8 (Cricetulus griseus, CHO-AA8) was 9.55; with EMT6 (Mus musculus, EMT6), 9.64; in the experiment on SK-OV-3 (Homo sapiens, SK-OV-3), 9.32; in the experiment with UV4 (Cricetulus griseus, UV4), 9.66.
The corresponding values for `CC(=O)Nc1cc(/C=C/C(=O)N2CC(CCl)c3c2cc(N)c2ccccc32)n(C)n1` (stereo unspecified) are 7.97, 8.31, 7.89 and 8.27.
Take `CCCC(=O)Nc1cc(/C=C/C(=O)N2CC(CCl)c3c2cc(N)c2ccccc32)n(C)c1` (stereo unspecified): the negative-log IC50 (pIC50) with CHO-AA8 (Cricetulus griseus, CHO-AA8) is 7.51; in the experiment with EMT6 (Mus musculus, EMT6) it was 8.23; in the experiment on SK-OV-3 (Homo sapiens, SK-OV-3), 7.66; with UV4 (Cricetulus griseus, UV4) it was 7.80.
The corresponding values for `CC(=O)Nc1ccc2[nH]c(C(=O)N3CC(CCl)c4c3cc(N)c3ccccc43)cc2c1` (stereo unspecified) are 7.90, 8.28, 7.76 and 8.12.
The matching figures for `COc1cc(OCCN(C)C)c2[nH]c(C(=O)N3CC(CCl)c4c3cc(N)c3ccccc43)cc2c1` (stereo unspecified): 8.43, 8.72, 8.38 and 8.72.
`CC(=O)Nc1ccc(/C=C/C(=O)N2CC(CCl)c3c2cc(N)c2ccccc32)cc1` (stereo unspecified): the negative logarithm of the IC50 (pIC50) in the experiment on CHO-AA8 (Cricetulus griseus, CHO-AA8) was 8.59; in the experiment on EMT6 (Mus musculus, EMT6), 8.92; in the experiment with SK-OV-3 (Homo sapiens, SK-OV-3), 8.57; in the experiment with UV4 (Cricetulus griseus, UV4) it was 8.85.
The corresponding values for `COc1ccc2[nH]c(C(=O)N3CC(CCl)c4c3cc(N)c3ccccc43)cc2c1` (stereo unspecified) are 8.89, 9.01, 8.73 and 9.08.
The corresponding values for `COc1ccc(/C=C/C(=O)N2CC(CCl)c3c2cc(N)c2ccccc32)cc1` (stereo unspecified) are 10.05, 10.05, 9.62 and 10.24.
The matching figures for `CN(C)CCOc1ccc2[nH]c(C(=O)N3CC(CCl)c4c3cc(N)c3ccccc43)cc2c1` (stereo unspecified): 8.39, 8.89, 8.15 and 8.77.
For `Nc1cc2c(c3ccccc13)C(CCl)CN2C(=O)c1cc2cc(NC(=O)c3cc4ccccc4o3)ccc2[nH]1` (stereo unspecified), the negative-log IC50 (pIC50) in the experiment on CHO-AA8 (Cricetulus griseus, CHO-AA8) was 8.70; in the experiment with EMT6 (Mus musculus, EMT6) it was 8.89; with SK-OV-3 (Homo sapiens, SK-OV-3) it was 8.46; in the experiment on UV4 (Cricetulus griseus, UV4) it was 8.82.
The matching figures for `COc1cc2cc(C(=O)N3CC(COS(C)(=O)=O)c4c3cc(N)c3ccccc43)[nH]c2c(OC)c1OC` (stereo unspecified): 9.32, 9.40, 8.92 and 9.34.
Regarding `CC(=O)Nc1cccc(/C=C/C(=O)N2CC(CCl)c3c2cc(N)c2ccccc32)c1` (stereo unspecified), the negative logarithm of the IC50 (pIC50) is 8.57 in the experiment with CHO-AA8 (Cricetulus griseus, CHO-AA8); 9.07 in the experiment with EMT6 (Mus musculus, EMT6); 8.82 in the experiment on SK-OV-3 (Homo sapiens, SK-OV-3); 8.82 in the experiment with UV4 (Cricetulus griseus, UV4).
Take `Nc1ccc2[nH]c(C(=O)N3CC(CCl)c4c3cc(N)c3ccccc43)cc2c1` (stereo unspecified): the negative logarithm of the IC50 (pIC50) is 8.60 in the experiment on CHO-AA8 (Cricetulus griseus, CHO-AA8); 9.08 in the experiment on EMT6 (Mus musculus, EMT6); 8.52 in the experiment on SK-OV-3 (Homo sapiens, SK-OV-3); 8.96 with UV4 (Cricetulus griseus, UV4).
In the case of `CC(=O)Nc1cc(C(=O)Nc2cc(C(=O)N3CC(CCl)c4c3cc(N)c3ccccc43)nn2C)nn1C` (stereo unspecified), the negative logarithm of the IC50 (pIC50) in the experiment on CHO-AA8 (Cricetulus griseus, CHO-AA8) was 6.43; in the experiment with EMT6 (Mus musculus, EMT6) it was 6.67; in the experiment on SK-OV-3 (Homo sapiens, SK-OV-3), 7.31; in the experiment with UV4 (Cricetulus griseus, UV4), 6.60.
For the molecule `COc1cccc(/C=C/C(=O)N2CC(CCl)c3c2cc(N)c2ccccc32)c1` (stereo unspecified), the pIC50 was 9.43 in the experiment on CHO-AA8 (Cricetulus griseus, CHO-AA8); 9.20 in the experiment on EMT6 (Mus musculus, EMT6); 9.17 with SK-OV-3 (Homo sapiens, SK-OV-3); 9.38 in the experiment with UV4 (Cricetulus griseus, UV4).
The matching figures for `COc1cc2cc(C(=O)N3CC(CCl)c4c3cc(N)c3ccccc43)[nH]c2cc1OCCN(C)C` (stereo unspecified): 8.44, 8.70, 8.28 and 8.68.
The corresponding values for `CN(C)CCOc1ccc(/C=C/C(=O)N2CC(CCl)c3c2cc(N)c2ccccc32)cc1` (stereo unspecified) are 8.82, 9.20, 8.72 and 9.25.
As to `COc1cc2cc(C(=O)N3CC(CCl)c4c3cc(N)c3ccccc43)[nH]c2c(OC)c1OC` (single isomer, unassigned; (+)), the pIC50 is 9.68 in the experiment on CHO-AA8 (cho-aa8), 9.89 in the experiment with EMT6 (emt6), 9.27 in the experiment on SK-OV-3 (sk-ov-3) and 9.85 in the experiment on UV4 (uv4).
The matching figures for `COc1cc2cc(C(=O)N3CC(CCl)c4c3cc(N)c3ccccc43)[nH]c2c(OC)c1OC` (single isomer, unassigned; (-)): 7.85, 8.15, 8.10 and 8.57.
